Experimental data taken from ChEMBL document CHEMBL1137208, “2-(1-adamantyl)-4-(thio)chromenone-6-carboxylic acids: potent reversible inhibitors of human steroid sulfatase” (J Med Chem, 2004).

Columns and labels:
[1] = biological target: T1, Steryl-sulfatase (Homo sapiens, UniProt P08842); experiment: Inhibitory activity against human steroid sulfatase over-expressed in CHO cells; format: functional, cell-based
T1 sequence (P08842 whole entry): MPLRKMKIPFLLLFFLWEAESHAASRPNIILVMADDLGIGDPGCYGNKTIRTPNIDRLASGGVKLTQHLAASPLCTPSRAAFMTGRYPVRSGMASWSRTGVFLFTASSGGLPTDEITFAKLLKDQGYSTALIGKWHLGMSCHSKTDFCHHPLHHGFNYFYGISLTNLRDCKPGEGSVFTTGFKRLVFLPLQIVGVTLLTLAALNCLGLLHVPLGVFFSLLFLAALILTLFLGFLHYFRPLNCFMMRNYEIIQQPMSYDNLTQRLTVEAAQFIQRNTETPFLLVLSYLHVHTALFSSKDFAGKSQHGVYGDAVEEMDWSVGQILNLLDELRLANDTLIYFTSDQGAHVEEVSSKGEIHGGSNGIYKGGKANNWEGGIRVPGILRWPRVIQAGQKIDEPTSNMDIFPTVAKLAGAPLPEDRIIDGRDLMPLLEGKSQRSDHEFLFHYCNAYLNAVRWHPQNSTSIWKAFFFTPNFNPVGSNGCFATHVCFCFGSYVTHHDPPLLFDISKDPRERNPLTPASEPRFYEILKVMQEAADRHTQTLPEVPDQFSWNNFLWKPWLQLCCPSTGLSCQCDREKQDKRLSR
Summary of the method: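 Live CHO cells stably expressing human STS, 30 000/well, adhered overnight in phenol red-free RPMI 1640 with 10% FCS. Cells were treated with graded inhibitor for 24 h. Medium was then replaced with the same concentrations plus 0.5 mM 4-MUS for 4 h at 37 °C. Supernatant was stopped at pH 10.4 and read at ex 355/em 460 nm. Signal was normalized to sulforhodamine B protein. Triplicates; IC50 is 50% inhibition.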

[2] = biological target: T1, Steryl-sulfatase; experiment: Inhibitory activity against human steroid sulfatase
Summary of the method: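 Highly purified human STS from stably transfected recombinant CHO cells (purity >95%). Substrate 0.5 mM 4-methylumbelliferyl sulfate, pH 7.5, 37 °C. 4-Methylumbelliferone formed was read by fluorescence after alkalization. Inhibitors were added at graded concentrations from ethanol stocks (final ethanol ≤2%). Ki came from turnover at several substrate and inhibitor levels, using a Hanes plot and a Km/Vmax vs I replot.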

**Q.** What does the source list for NS(=O)(=O)Oc1ccc2oc(C34CC5CC(CC(C5)C3)C4)cc(=O)c2c1?
**A.** IC50 [1]: 0.026 µM; Ki [2]: 0.19 µM

**Q.** Which results are given for NC(=O)c1ccc2oc(C34CC5CC(CC(C5)C3)C4)cc(=O)c2c1?
**A.** IC50 [1]: > 30 µM; Ki [2]: > 50 µM

**Q.** How did the IC50 [1] turn out when O=C(O)c1ccc2oc(C34CC5CC(CC(C5)C3)C4)cc(=O)c2c1 was run?
**A.** The IC50 was 9.4 µM.

**Q.** What about the Ki [2] of the same compound?
**A.** Its Ki is 0.5 µM.

**Q.** Which IC50 [1] does the source give for COC(=O)c1ccc2oc(C34CC5CC(CC(C5)C3)C4)cc(=O)c2c1 here?
**A.** Its IC50 is greater than 30 µM.

**Q.** What about the Ki [2] of the same compound?
**A.** Its Ki is greater than 50 µM.

**Q.** O=C(O)c1ccc2sc(C34CC5CC(CC(C5)C3)C4)cc(=O)c2c1 was tested. Which IC50 [1] did it give?
**A.** Its IC50 is 0.18 µM.

**Q.** And the Ki [2]?
**A.** The Ki was 0.53 µM.

**Q.** O=C(CO)c1ccc2oc(C34CC5CC(CC(C5)C3)C4)cc(=O)c2c1 was tested. Which IC50 [1] did it give?
**A.** Its IC50 is greater than 30 µM.

**Q.** What about the Ki [2] of the same compound?
**A.** Its Ki is 3.2 µM.

**Q.** What does the source list for O=C(O)C(=O)c1ccc2oc(C34CC5CC(CC(C5)C3)C4)cc(=O)c2c1?
**A.** IC50 [1]: 12.3 µM; Ki [2]: 2.2 µM

**Q.** Which results are given for O=Cc1ccc2oc(C34CC5CC(CC(C5)C3)C4)cc(=O)c2c1?
**A.** IC50 [1]: > 30 µM; Ki [2]: > 20 µM

**Q.** For NS(=O)(=O)Oc1ccc2sc(C34CC5CC(CC(C5)C3)C4)cc(=O)c2c1, which IC50 [1] is on record?
**A.** Its IC50 is 0.024 µM.

**Q.** What about the Ki [2] of the same compound?
**A.** The Ki was 0.21 µM.

**Q.** How did the IC50 [1] turn out when N#Cc1ccc2sc(C34CC5CC(CC(C5)C3)C4)cc(=O)c2c1 was run?
**A.** Its IC50 is greater than 30 µM.

**Q.** What about the Ki [2] of the same compound?
**A.** Its Ki is greater than 50 µM.

**Q.** O=C(O)Cc1ccc2oc(C34CC5CC(CC(C5)C3)C4)cc(=O)c2c1 was tested. Which IC50 [1] did it give?
**A.** The IC50 was greater than 30 µM.

**Q.** And the Ki [2]?
**A.** The Ki was greater than 50 µM.

**Q.** Which IC50 [1] does the source give for O=c1cc(C23CC4CC(CC(C4)C2)C3)oc2ccc(CO)cc12 here?
**A.** The IC50 was roughly 30 µM.

**Q.** What about the Ki [2] of the same compound?
**A.** The Ki was 32 µM.

**Q.** With C[C@]12CC[C@@H]3c4ccc(OS(N)(=O)=O)cc4CC[C@H]3[C@@H]1CCC2=O [EMATE] as the compound, how does the IC50 [1] read?
**A.** The IC50 was 0.02 µM.
